Assays:
[1] = biological target: Human immunodeficiency virus type 1 reverse transcriptase (Human immunodeficiency virus 1, UniProt Q72547); experiment: Inhibition of HIV1 wild type reverse transcriptase expressed in Escherichia coli assessed as incorporation of [3H]dTTP into poly(rA)/oligo(dT) by scintillation counting
Method in brief: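 Template was poly(rA)/oligo(dT) 10:1 (0.3 μM 3′-OH ends) with 10 μM [³H]dTTP, at 37 °C. TCA-precipitable counts were taken on GF/C filters. IC₅₀ is 50% inhibition of RT activity.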

[2] = Cytotoxicity against human CEM cells by coulter counter analysis; format: cell-based; details: CEM (CCRF-CEM) cells
Method in brief: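 Mock-infected CEM cultures with compound, cell number counted by Coulter counter as percent of untreated control. CC₅₀ (50% reduction in proliferation) was read from plots against concentration. Values are means of two experiments in triplicate.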

[3] = biological target: Human immunodeficiency virus type 1 reverse transcriptase (Human immunodeficiency virus 1, UniProt Q72547, K103N); experiment: Inhibition of HIV1 reverse transcriptase K103N mutant expressed in Escherichia coli assessed as incorporation of [3H]dTTP into poly(rA)/oligo(dT) by scintillation counting
Method in brief: (§1)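 The RT was recombinant p66(His)/p51 heterodimer, mutant form, expressed in E. coli. TCA-precipitable radioactivity on GF/C filters was read by scintillation. IC50 is the concentration giving 50% inhibition.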

[4] = biological target: Human immunodeficiency virus type 1 reverse transcriptase (Human immunodeficiency virus 1, UniProt Q72547, L100I); experiment: Inhibition of HIV1 reverse transcriptase L100I mutant expressed in Escherichia coli assessed as incorporation of [3H]dTTP into poly(rA)/oligo(dT) by scintillation counting; method in brief: as §1
[5] = biological target: Human immunodeficiency virus type 1 reverse transcriptase (Human immunodeficiency virus 1, UniProt Q72547, Y181I); experiment: Inhibition of HIV1 reverse transcriptase Y181I mutant expressed in Escherichia coli assessed as incorporation of [3H]dTTP into poly(rA)/oligo(dT) by scintillation counting; method in brief: as §1
[6] = test system: Human immunodeficiency virus 1; experiment: Antiviral activity against wild type HIV1 3B infected in human CEM cells assessed as inhibition of virus-induced cytopathicity after 4 days by microscopic analysis; format: functional, organism-based; details: Human immunodeficiency virus 1, 3B, CCRF-CEM, 96 h
Method in brief: (§2)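 CEM cells (~3 × 10⁵ cells/mL) infected with ~100 CCID₅₀ virus per mL, seeded into wells with compound dilutions. Syncytia (giant cell) formation scored microscopically after 4 days at 37 °C. EC₅₀ is the concentration protecting cells by 50%. Values are means of two experiments in triplicate.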

[7] = test system: Human immunodeficiency virus 2; experiment: Antiviral activity against HIV2 isolate ROD infected in human CEM cells assessed as inhibition of virus-induced cytopathicity after 4 days by microscopic analysis; format: functional, organism-based; details: Human immunodeficiency virus 2, ISOLATE ROD, CCRF-CEM, 96 h; method in brief: as §2
[8] = Selectivity index, CC50 for human CEM cells to IC50 for HIV1 3B; format: functional, CCRF-CEM
Method in brief: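 Ratio of CC₅₀ (Coulter count, mock-infected CEM) to EC₅₀ (CEM, HIV-1 IIIB, microscopic syncytia scoring at day 4).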

Row | SMILES | IC50 [1] [µM] | CC50 [2] [µM] | IC50 [3] [µM] | IC50 [4] [µM] | IC50 [5] [µM] | EC50 [6] [µM] | EC50 [7] [µM] | Selectivity Index [8]
1 | Cc1cc(C)cc(S(=O)(=O)c2c(C(=O)NCCOc3ccccc3)[nH]c3ccc(Cl)c(F)c23)c1 | 0.066 | 11 | 18.5 | 0.068 | > 40 | 0.019 | > 2 | 549
2 | Cc1cc(C)cc(S(=O)(=O)c2c(C(=O)NCCOc3ccccc3)[nH]c3ccc(Br)cc23)c1 | 4.72 | > 500 | > 40 | > 40 | > 40 | 0.029 | > 25 | >17241
3 | O=C1Nc2ccc(Cl)cc2[C@@](C#CC2CC2)(C(F)(F)F)O1 [EFAVIRENZ] |  | > 10000 |  |  |  | 0.0015 | > 10 | >6667
4 | Cc1cc(C)cc(S(=O)(=O)c2c(C(=O)NCCc3ccccc3)[nH]c3ccc([N+](=O)[O-])cc23)c1 | 0.06 | > 500 | > 40 | 0.04 | > 40 | 0.0068 | > 50 | >72529
5 | Cc1cc(C)cc(S(=O)(=O)c2c(C(=O)NCCN3CCOCC3)[nH]c3ccc([N+](=O)[O-])cc23)c1 | 0.055 | 42 | > 40 | 0.421 | > 40 | 0.008 | 4.9 | 5250
6 | Cc1cc(C)cc(S(=O)(=O)c2c(C(=O)NCN3CCOCC3)[nH]c3ccc(Br)cc23)c1 | 0.168 | 35 | 0.863 | 0.1 | 4.3 | 0.0034 | > 10 | 10294
7 | Cc1cc(C)cc(S(=O)(=O)c2c(C(=O)NCN3CCCC3)[nH]c3ccc(Cl)c(F)c23)c1 |  | 9.3 |  |  |  | 0.0039 | > 2 | 2385
8 | Cc1cc(C)cc(S(=O)(=O)c2c(C(=O)NCCn3cccc3)[nH]c3ccc(Cl)c(F)c23)c1 | 0.018 | 9.8 | 0.17 | 0.03 | 3.7 | 0.0055 | > 10 | 1782
9 | Cc1cc(C)cc(S(=O)(=O)c2c(C(=O)NCCc3ccccc3)[nH]c3ccc(Cl)c(F)c23)c1 |  | 17 |  |  |  | 0.014 | > 10 | 1214
10 | Cc1cc(C)cc(S(=O)(=O)c2c(C(=O)NCN3CCCCC3)[nH]c3ccc(Cl)c(F)c23)c1 |  | 32 |  |  |  | 0.0039 | > 10 | 8205
11 | Cc1cc(C)cc(S(=O)(=O)c2c(C(=O)NCCN3CCCC3)[nH]c3ccc(Br)cc23)c1 | 0.065 | 5.6 | 0.697 | 0.315 | > 40 | 0.016 | > 2 | 351
12 | Cc1cc(C)cc(S(=O)(=O)c2c(C(=O)NCN3CCOCC3)[nH]c3ccc([N+](=O)[O-])cc23)c1 | 0.15 | 46 | 0.864 | 0.099 | 1.6 | 0.0058 | ≥ 10 | 7931
13 | Cc1cc(C)cc(S(=O)(=O)c2c(C(=O)NCCN3CCCC3)[nH]c3ccc(Cl)c(F)c23)c1 | 0.158 | 6.4 | 2.41 | 1.55 | > 40 | 0.028 | > 2 | 229
14 | Cc1ccnc2c1NC(=O)c1cccnc1N2C1CC1 [NEVIRAPINE] |  | > 10000 |  |  |  | 0.0192 | > 10 | >520
15 | Cc1cc(C)cc(S(=O)(=O)c2c(C(=O)NCCn3cccc3)[nH]c3ccc([N+](=O)[O-])cc23)c1 | 0.034 | 226 | 0.272 | 0.023 | > 40 | 0.0069 | > 50 | 32754
16 | Cc1cc(C)cc(S(=O)(=O)c2c(C(=O)NCN3CCCCC3)[nH]c3ccc([N+](=O)[O-])cc23)c1 | 0.013 | 12 | 0.307 | 0.01 | 0.999 | 0.0031 | 7.5 | 3871
17 | Cc1cc(C)cc(S(=O)(=O)c2c(C(=O)NCCN3CCOCC3)[nH]c3ccc(Cl)cc23)c1 | 0.099 | 50 | 6.68 | 0.225 | > 40 | 0.0088 | > 2 | 5682
18 | Cc1cc(C)cc(S(=O)(=O)c2c(C(=O)NCCn3cccc3)[nH]c3ccc(Br)cc23)c1 |  | 146 |  |  |  | 0.0064 | > 10 | 22813
19 | Cc1cc(C)cc(S(=O)(=O)c2c(C(=O)NCCN3CCOCC3)[nH]c3ccc(Cl)c(F)c23)c1 | 0.711 | 11 | 6.37 | 0.747 | > 40 | 0.013 | > 10 | 846
20 | Cc1cc(C)cc(S(=O)(=O)c2c(C(=O)NCN3CCOCC3)[nH]c3ccc(Cl)c(F)c23)c1 | 0.08 | 38 | 1.17 | 0.241 | 10.2 | 0.0025 | > 10 | 15200
21 | Cc1cc(C)cc(S(=O)(=O)c2c(C(=O)NCN3CCCC3)[nH]c3ccc([N+](=O)[O-])cc23)c1 | 0.034 | 12 | 0.287 | 0.054 | 1.02 | 0.0025 | 7.8 | 4800
22 | Cc1cc(C)cc(S(=O)(=O)c2c(C(=O)NCN3CCCCC3)[nH]c3ccc(Br)cc23)c1 | 0.03 | 10 | 0.125 | 0.019 | 0.497 | 0.0037 | > 2 | 2703
23 | Cc1cc(C)cc(S(=O)(=O)c2c(C(=O)NCCN3CCOCC3)[nH]c3ccc(Br)cc23)c1 | 0.063 | 409 | 1.36 | 0.108 | > 40 | 0.17 | > 50 | 2406
24 | Cc1cc(C)cc(S(=O)(=O)c2c(C(=O)NCCc3ccccc3)[nH]c3ccc(Br)cc23)c1 | 0.128 | 409 | 1.68 | 0.023 | > 40 | 0.014 | > 2 | 29214
25 | Cc1cc(C)cc(S(=O)(=O)c2c(C(=O)NCN3CCCC3)[nH]c3ccc(Br)cc23)c1 | 0.008 | 9.6 | 0.067 | 0.014 | 0.418 | 0.0013 | > 2 | 7385
26 | Cc1cc(C)cc(S(=O)(=O)c2c(C(=O)NCc3ccccc3)[nH]c3ccc(Cl)c(F)c23)c1 | 0.04 | 15 | 0.144 | 0.04 | > 40 | 0.0058 | > 2 | 2586
27 | Cc1cc(C)cc(S(=O)(=O)c2c(C(=O)NCCOc3ccccc3)[nH]c3ccc([N+](=O)[O-])cc23)c1 | 0.95 | > 500 | > 40 | > 40 | > 40 | 0.029 | > 2 | >17241
28 | Cc1cc(C)cc(S(=O)(=O)c2c(C(=O)NCCN3CCCC3)[nH]c3ccc([N+](=O)[O-])cc23)c1 | 0.28 | 21 | 1.35 | 0.594 | > 40 | 0.016 | > 10 | 1313
